Screening results from PubChem BioAssay.
PHOSPHO1 inh = blocks human PHOSPHO1 phosphatase activity; recombinant PHOSPHO1, absorbance phosphatase assay; inhibition, % at 13.3 µM; 290,000 compounds, 1.1% hits; AID 1565; in the data active means inhibition above about 60%
KCNK9 inh = blocks the human KCNK9 two-pore domain potassium channel; Q9NPC2; HEK293 KCNK9, FluxOR thallium flux fluorescence; active compounds read low; B-score at 10 µM; 310,000 compounds, 1.2% hits;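 active means ratio B-score over 3 SD below the library mean, with starting fluorescence within 5 SD of its mean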;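 further: negative B-score means less thallium flux so channel inhibition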
hERG rescue = hERG (human) protection from proarrhythmic block. CHO-hERG, FluxOR thallium flux, dofetilide IC70 present. activation (rescue from dofetilide block), less the hit threshold, % at 10 µM. 310,000 compounds, 0.51% hits. AID 1511;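 active means activation above the mean of controls blocked by dofetilide plus 5 SD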;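 further: thallium influx through hERG after potassium depolarization seen as dye fluorescence rise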
KCNQ1 act = human KCNQ1 channel potentiation or activation; 310,000 compounds, 0.35% hits; B-score at 10 µM; CHO-K1 KCNQ1, thallium flux FluxOR fluorescence; active compounds read high;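 active means fluorescence ratio B-score, a plate-corrected score, at least three library SD, with initial intensity B-score within 5 SD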
Target sequence (P51787 whole entry, looked up): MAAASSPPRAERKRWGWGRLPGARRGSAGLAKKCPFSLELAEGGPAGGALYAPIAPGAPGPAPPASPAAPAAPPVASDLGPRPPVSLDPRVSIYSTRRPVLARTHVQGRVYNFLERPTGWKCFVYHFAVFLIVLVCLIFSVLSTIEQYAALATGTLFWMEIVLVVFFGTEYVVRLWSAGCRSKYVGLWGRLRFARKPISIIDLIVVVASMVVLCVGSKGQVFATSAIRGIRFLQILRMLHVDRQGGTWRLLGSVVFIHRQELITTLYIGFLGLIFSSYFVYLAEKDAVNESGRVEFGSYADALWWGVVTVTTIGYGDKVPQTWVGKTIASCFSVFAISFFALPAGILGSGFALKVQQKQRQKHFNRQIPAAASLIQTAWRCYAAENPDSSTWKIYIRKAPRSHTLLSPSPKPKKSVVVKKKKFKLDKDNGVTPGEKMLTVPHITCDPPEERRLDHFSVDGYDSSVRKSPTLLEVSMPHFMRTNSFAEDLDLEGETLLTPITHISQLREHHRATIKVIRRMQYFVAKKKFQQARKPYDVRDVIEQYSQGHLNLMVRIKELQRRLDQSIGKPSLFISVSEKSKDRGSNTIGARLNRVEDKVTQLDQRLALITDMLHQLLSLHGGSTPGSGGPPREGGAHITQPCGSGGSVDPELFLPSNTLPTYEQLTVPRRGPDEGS
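Assay system: CHO-K1 cells stably expressing KCNQ1; Medium: assay buffer with matched DMSO; Also added: K+/Tl+ depolarizing stimulus; Dosing: single dose; Timing: dye 90 min, compound 20 min, room temperature; Measured by: kinetic FluxOR thallium fluorescence, 10-s 1-Hz baseline, 110-s post-stimulus read; Read-out: peak-minus-minimum fluorescence over initial fluorescence, negative-control normalized, B-scored.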
KCNQ1 inh = blocks the human KCNQ1 potassium channel; 310,000 compounds, 1.3% hits; B-score at 10 µM; CHO-K1 KCNQ1, FluxOR thallium flux fluorescence; active compounds read high;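 active means compounds whose thallium flux B-score, printed positive for inhibition, exceeds three library SD while starting fluorescence stays within three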;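 further: channel opened by potassium depolarization with thallium stimulus after 20 min compound exposure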
KCNK3 inh = human KCNK3 channel inhibition, primary screen | O14649 | CHO-KCNK3 thallium flux, FluxOR fluorescence; active compounds read low | B-score at 10 µM | 340,000 compounds, 0.84% hits | AID 602410;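 active means B-score under library mean minus 4 SD, starting fluorescence ratio at most library mean plus 5 SD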;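 further: more negative B-score means stronger inhibition of thallium flux through KCNK3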
KCNK9 block conf = confirmation of human KCNK9 potassium channel inhibitors. shares compounds with KCNK9 inh. HEK293 KCNK9 cells, FluxOR thallium flux fluorescence. inhibition, % at 10 µM. 4,900 compounds, 43% hits. AID 492992;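 active means thallium signal inhibited by more than 5 SD of the compound-free buffer control wells, on both duplicate plates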
Kir21 sel = selectivity of KCNK9 modulators against mouse Kir2.1 | AID 492993 | shares compounds with KCNK9 inh | inhibition, % at 10 µM | Kir2.1 cells, FluxOR thallium flux fluorescence | 4,900 compounds, 4% hits;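 active means thallium signal drop more than 5 SD beyond the mean of the no-compound control wells, seen in both duplicate plates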;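 further: signal is fluorescence rise after thallium addition divided by baseline fluorescence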
HEK293 Tl ctr = second counter-screen for KCNK9 modulators: effect in non-induced cells; shares compounds with KCNK9 inh; non-induced KCNK9-HEK293, FluxOR thallium flux; inhibition, % at 10 µM; 4,900 compounds, 40% hits; AID 492997;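 active means thallium signal drop beyond 5 SD of the untreated control mean, on both duplicate plates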
Hits are given with their value; i = inactive; nt = not tested or not shown. This is a sample that favours compounds with a hit; in the whole collection about 4% have one here.

SMILES	PHOSPHO1 inh	KCNK9 inh	hERG rescue	KCNQ1 act	KCNQ1 inh	KCNK3 inh	KCNK9 block conf	Kir21 sel	HEK293 Tl ctr
O=C(Cn1cc(C(=O)C(F)(F)F)c2ccccc21)N1CCOCC1	i	i	i	i	i	i	nt	nt	nt
CC(SC(=S)N(C)Cc1cccs1)C(=O)O (configuration not stated)	i	i	i	i	i	i	nt	nt	nt
CC(=O)c1ccc(OCC(=O)NC2CCS(=O)(=O)C2)cc1 (configuration not stated)	i	i	i	i	i	i	nt	nt	nt
CCOc1ccc(NC(=S)N2CCC(NC(=O)C3CCCCC3)CC2)cc1	i	i	i	i	i	i	nt	nt	nt
CCOc1ccccc1NC(=O)c1cc(CC(C)C)oc1C	i	-17.7	i	i	i	i	62.5%	i	43.0%
CCN1C(=S)SC(=O)C1=C1C=C(C)OC(C)=C1	i	i	i	i	i	i	nt	nt	nt
O=C(Nc1c2c(nn1-c1ccc(F)cc1)CS(=O)C2)c1ccc(S(=O)(=O)N2CCOCC2)cc1 (configuration not stated)	i	i	i	i	i	i	nt	nt	nt
COc1ccc(CNC(=O)Oc2ccccc2)cc1Cl	i	i	i	i	i	i	nt	nt	nt
COc1ccc(C2CC2/C(C)=N/OC(=O)c2ccc(F)cc2)cc1 (configuration not stated)	i	i	i	i	i	i	i	i	i
Cc1cc2[nH]c(=O)c(=O)[nH]c2cc1S(=O)(=O)NCc1ccc(Cl)cc1	i	i	i	i	i	i	nt	nt	nt
O=C(COC(=O)c1cc(Cl)ccc1O)NC(=O)NCc1ccccc1	nt	nt	nt	nt	nt	i	nt	nt	nt
CCCNC(=O)c1c(N)n(-c2ccc3c(c2)OCO3)c2nc3ccccc3nc12	i	i	i	i	i	i	nt	nt	nt
COc1cc(/C=N/OCC(=O)NC2CCS(=O)(=O)C2)ccc1OC(F)F (configuration not stated)	i	i	i	i	i	i	nt	nt	nt
CC12CCC(=O)N1C(C(=O)Nc1ccc(Cl)c(Cl)c1)CS2 (configuration not stated)	nt	i	i	i	i	i	nt	nt	nt
COc1cc(C(=O)NCCC(=O)N2CCC3(CC2)NCCc2[nH]cnc23)cc(OC)c1OC	i	i	i	i	i	i	nt	nt	nt
Cc1cc(N2CCC(N(C)C3CCCC3)CC2)nc2cc(O)ccc12	i	i	i	i	i	i	nt	nt	nt
O=C(COc1ccc(Br)cc1)NNC(=S)NC(=O)c1ccccc1[N+](=O)[O-]	i	i	i	i	i	i	nt	nt	nt
CC(C)c1cccc(C(C)C)c1OCCCCN1CCCC1	i	i	i	i	i	i	nt	nt	nt
NC(=O)N=Nc1c(O)n(Cc2ccccc2)c2ccc(Br)cc12	i	i	i	i	i	i	nt	nt	nt
Fc1ccccc1Cc1noc(CN2CCN(Cc3ccc4c(c3)OCO4)CC2)n1	i	i	i	i	i	i	nt	nt	nt
O=C(COc1ccccc1)Nc1ccccc1N1CCN(c2ccc(F)cc2)CC1	i	-8.6	i	i	i	i	i	i	28%
CC1Cc2ccccc2N1C(=O)CO/N=C/c1ccc(OC(F)F)cc1 (configuration not stated)	i	i	i	i	i	i	i	i	i
CCOC(=O)c1[nH]c(C)c(C(=O)N2CCN(c3ccc(OC)cc3)CC2)c1C	i	i	i	i	i	i	nt	nt	nt
O=C(Nc1ccc(Br)cc1)Nn1cnnc1	i	i	i	i	i	i	nt	nt	nt
C[C@]12CCC[C@H](O1)c1c(cc3c(c1O)C(=O)c1c(O)cc(O)cc1C3=O)O2	nt	-12	i	i	14	-10	58%	i	42%
SMILES	PHOSPHO1 inh	KCNK9 inh	hERG rescue	KCNQ1 act	KCNQ1 inh	KCNK3 inh	KCNK9 block conf	Kir21 sel	HEK293 Tl ctr
O=C(CN1C(=O)NC2(CCCC2)C1=O)Nc1ccccc1-c1ccccc1	i	i	i	i	i	i	nt	nt	nt
Cc1cccc(CC(=O)c2c[nH]c3ccccc23)c1	i	i	i	i	i	i	nt	nt	nt
CC(=O)N1c2ccc(S(=O)(=O)N3CCC(C(=O)Nc4cccc(C)c4)CC3)cc2CC1C (configuration not stated)	i	i	i	i	i	i	nt	nt	nt
c1ccc(SCCN2CCN(c3ccccc3)CC2)cc1	i	i	i	i	i	i	i	i	i
c1ccc(Cc2noc(CN3CCN(Cc4ccc5c(c4)OCO5)CC3)n2)cc1	i	i	i	i	i	i	i	i	i
C[C@H](NC(=O)C1CC(=O)N(c2ccc3c(c2)OCO3)C1)C(=O)NC1CCCC1 (some centres not stated)	i	i	i	i	i	i	nt	nt	nt
COc1ccccc1CNS(=O)(=O)c1cc(CN2C(=O)c3cccnc3C2=O)ccc1OC	i	i	i	i	i	i	nt	nt	nt
Cc1ccc(NC2(c3nnnn3-c3c(C)cccc3C)CCCCC2)cc1	i	-8.9	i	i	i	i	48%	i	44%
COc1ccc(NC(=O)C2CCN(S(C)(=O)=O)CC2)c(OC)c1	i	i	i	i	i	i	nt	nt	nt
CCC(c1nnnn1Cc1cccs1)N1CCN(c2nc3ccccc3s2)CC1 (configuration not stated)	i	-11	i	i	i	i	30%	i	i
NNC(=O)c1sccc1OCc1ccc(Cl)cc1	i	i	i	i	i	i	nt	nt	nt
CCOc1ccc2nc3c(cc2c1)CN(CCOC)C(=NC)S3	i	i	i	i	i	i	nt	nt	nt
COC(=O)c1c(-c2ccccc2)csc1NC(=O)c1ccco1	i	i	i	i	i	i	nt	nt	nt
O=c1c(Cc2ccc(Cl)cc2Cl)c(O)ccn1Cc1ccc(Cl)cc1	i	i	i	i	8	i	i	i	i
CCCCCCCCCCOC(=O)Cn1c(COc2ccccc2)[n+](C)c2ccccc21	i	-15	i	i	8	i	72%	75%	34%
O=C(COC(=O)/C=C/c1cccs1)NC1CC1	i	i	i	i	i	i	nt	nt	nt
O=C(O)CSc1ncccn1	i	i	i	i	i	i	nt	nt	nt
COc1ccccc1-c1nc(C#N)c(N2CCc3ccccc3C2)o1	i	-20.9	i	i	i	-13.1	67.0%	i	i
Cn1c(SCc2cccc([N+](=O)[O-])c2)nc2ccccc2c1=O	nt	nt	nt	nt	nt	i	nt	nt	nt
Cc1cnccc1CN(C)Cc1cn(C)nc1-c1cccc(Cl)c1	i	i	i	i	i	i	nt	nt	nt
O=S(=O)(c1cccc2nsnc12)N1CCN(C/C=C\c2ccccc2)CC1	i	i	i	i	i	i	i	i	i
COc1ccc(CN2CCN(Cc3ccccc3C(F)(F)F)CC2)c(OC)c1	i	i	i	i	i	i	i	i	i
C/C(=N/OC(=O)C1CC12CCC2)c1ccc(Br)cc1 (configuration not stated)	i	i	i	i	i	i	i	i	i
COc1ccc(/C=N/NC(=O)c2ccoc2C)cc1O	i	i	i	i	i	i	nt	nt	nt
